Experimental data published in ChEMBL document CHEMBL5252656, “Cyclic Peptidic Furin Inhibitors Developed by Combinatorial Chemistry” (ACS Med Chem Lett, 2023).
Calls of active or inactive are those of the source. No cut-off for these calls is given here. Bridge positions count the residues as written; N and C are the ends. Peptide text beside a SMILES is read from it.

Experiments:
Furin (Homo sapiens) [1] = molecular target: Furin (Homo sapiens) (UniProt P09958); test: Inhibition of human furin in human PANC-1 cells assessed as release of fluorescent AMC using Pyr-Arg-Thr-Arg-AMC as substrate preincubated for 30 mins followed by substrate addition by plate reader analysis; type: cell-based; set-up: concentration or dose not given beside the values
Furin (Homo sapiens), sequence (P09958 whole entry): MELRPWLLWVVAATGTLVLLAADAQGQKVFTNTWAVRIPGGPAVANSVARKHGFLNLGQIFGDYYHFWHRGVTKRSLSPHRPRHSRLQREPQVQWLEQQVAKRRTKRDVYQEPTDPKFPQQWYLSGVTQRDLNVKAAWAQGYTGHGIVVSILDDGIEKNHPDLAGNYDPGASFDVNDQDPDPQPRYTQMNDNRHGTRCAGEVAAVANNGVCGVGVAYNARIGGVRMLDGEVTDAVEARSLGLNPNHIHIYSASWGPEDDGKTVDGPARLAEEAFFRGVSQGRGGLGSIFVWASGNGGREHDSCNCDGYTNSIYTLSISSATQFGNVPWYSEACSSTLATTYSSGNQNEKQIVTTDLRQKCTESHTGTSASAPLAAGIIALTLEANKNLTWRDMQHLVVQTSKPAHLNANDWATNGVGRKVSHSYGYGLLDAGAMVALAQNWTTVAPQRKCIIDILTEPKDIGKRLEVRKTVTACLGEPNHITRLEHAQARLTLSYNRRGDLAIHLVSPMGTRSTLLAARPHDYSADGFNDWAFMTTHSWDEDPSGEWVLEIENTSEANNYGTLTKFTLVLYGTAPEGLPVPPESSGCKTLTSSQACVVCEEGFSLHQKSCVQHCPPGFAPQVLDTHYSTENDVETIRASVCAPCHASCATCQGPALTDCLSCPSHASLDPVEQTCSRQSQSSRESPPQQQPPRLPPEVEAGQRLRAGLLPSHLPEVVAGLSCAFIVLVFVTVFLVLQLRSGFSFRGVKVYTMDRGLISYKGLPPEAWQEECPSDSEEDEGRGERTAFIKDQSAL
Method in brief: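 PANC-1 lysate (DMEM/10% FBS culture, protease-inhibitor cocktail extraction) was diluted 10-fold in 100 mM HEPES, 1 mM CaCl2, pH 7.5, then warmed 15 min at 37 °C. Peptide (100 μM final) was added for 30 min at 37 °C, then Pyr-RTR-AMC substrate (100 μM final). AMC release was monitored over time; % inhibition relative to no-inhibitor control.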

Furin (Homo sapiens) [2] = molecular target: Furin (Homo sapiens) (UniProt P09958); test: Inhibition of human furin in human PANC-1 cells assessed as release of fluorescent AMC using Pyr-Arg-Thr-Arg-AMC as substrate preincubated for 10 mins in presence of SFTI-1 then incubation with ligand for 30 mins followed by substrate addition by plate reader analysis; type: cell-based; settings: time 40.0 min
Method in brief: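 PANC-1 cells grown in DMEM with 10% FBS and 1% P/S at 37 °C, 5% CO2. Cell lysate was prepared in protease inhibitor cocktail and diluted 10-fold in pH 7.5 HEPES/CaCl2 buffer. It was given SFTI-1 (100 μM final) for 10 min at 37 °C, then peptide (100 μM final) for 30 min, then Pyr-RTR-AMC (100 μM final). AMC release was followed; % inhibition vs no-inhibitor control.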

[3] = molecular target: T1, Transmembrane protease serine 6 (Homo sapiens) (UniProt Q8IU80); test: Inhibition of recombinant human matriptase 2 using Boc-Gln-Ala-Arg-AMC as substrate at 3.85 to 385 nM preincubated for 30 mins followed by substrate addition and measured for 40 mins by microplate reader method; settings: dose 3.85-385 nM, time 70.0 min
T1 sequence (whole entry): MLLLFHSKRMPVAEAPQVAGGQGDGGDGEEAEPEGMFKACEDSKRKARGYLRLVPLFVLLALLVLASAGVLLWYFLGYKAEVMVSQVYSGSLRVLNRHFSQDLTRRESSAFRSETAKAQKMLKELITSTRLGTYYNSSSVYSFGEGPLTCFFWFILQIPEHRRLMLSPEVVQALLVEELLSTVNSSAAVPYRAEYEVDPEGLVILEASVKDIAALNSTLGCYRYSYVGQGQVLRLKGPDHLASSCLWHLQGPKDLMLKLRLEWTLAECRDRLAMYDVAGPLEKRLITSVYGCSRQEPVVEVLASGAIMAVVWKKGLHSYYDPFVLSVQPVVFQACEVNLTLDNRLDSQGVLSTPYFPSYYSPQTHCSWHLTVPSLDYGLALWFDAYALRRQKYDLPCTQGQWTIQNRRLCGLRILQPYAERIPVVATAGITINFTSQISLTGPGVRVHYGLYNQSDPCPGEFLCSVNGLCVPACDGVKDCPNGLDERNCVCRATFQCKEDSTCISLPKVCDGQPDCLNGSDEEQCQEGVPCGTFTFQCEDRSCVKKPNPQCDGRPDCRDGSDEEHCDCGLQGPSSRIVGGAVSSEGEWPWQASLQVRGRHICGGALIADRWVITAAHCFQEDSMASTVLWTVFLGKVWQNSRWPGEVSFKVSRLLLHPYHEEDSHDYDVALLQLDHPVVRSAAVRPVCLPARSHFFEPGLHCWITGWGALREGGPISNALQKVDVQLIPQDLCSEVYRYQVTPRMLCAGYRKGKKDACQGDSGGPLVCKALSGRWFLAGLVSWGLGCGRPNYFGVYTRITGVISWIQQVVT
Method in brief: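 Recombinant human matriptase-2 (1.51 U/mL) in 50 mM Tris-Cl pH 8.3, 150 mM NaCl, 0.01% Triton X-100 was preincubated with compound 30 min at 37 °C. Boc-QAR-AMC (5 μM final) was then added; fluorescence (ex 380/em 450 nm) read ≥40 min. % inhibition vs no-inhibitor control.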

[4] = Stability in human serum assessed as parent compound remaining at 1.54 mM and measured after 24 hrs by RP-HPLC analysis; type: ADME, cell-free
Method in brief: (§1)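 Peptide stock (1.54 mM) was diluted 10-fold into human serum and held at 37 °C. Samples were taken at 0, 1, 2, 3, 5 and 24 h, precipitated with equal volume acetonitrile and centrifuged 10 min. Supernatant was analysed by RP-HPLC (C18, 10–90% B over 40 min) and MALDI-TOF MS.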

[5] = Stability in human serum assessed as parent compound remaining at 1.54 mM and measured after 24 hrs by MALDI-MS analysis; type: ADME, cell-free; method in brief: as §1
Furin (Homo sapiens) [6] = molecular target: Furin (Homo sapiens) (UniProt P09958); test: Inhibition of recombinant human furin using Pyr-Arg-Thr-Lys-Arg-AMC as substrate at 77 nM preincubated for 30 mins followed by substrate addition and measured for 40 mins by microplate reader method; settings: time 70.0 min
Furin (Homo sapiens) [7] = molecular target: Furin (Homo sapiens) (UniProt P09958); test: Inhibition of recombinant human furin using Pyr-Arg-Thr-Lys-Arg-AMC as substrate at 24 nM preincubated for 30 mins followed by substrate addition and measured for 40 mins by microplate reader method; settings: time 70.0 min
Furin (Homo sapiens) [8] = molecular target: Furin (Homo sapiens) (UniProt P09958); test: Inhibition of recombinant human furin using Pyr-Arg-Thr-Lys-Arg-AMC as substrate at 2.4 nM preincubated for 30 mins followed by substrate addition and measured for 40 mins by microplate reader method; settings: time 70.0 min

SMILES | inhibition (Furin (Homo sapiens) [1]) [%] | inhibition (Furin (Homo sapiens) [2]) [%] | inhibition [3] | Stability [4] | Stability [5] | inhibition (Furin (Homo sapiens) [6]) [%] | inhibition (Furin (Homo sapiens) [7]) [%] | inhibition (Furin (Homo sapiens) [8]) [%]
CC[C@H](C)[C@@H]1NC(=O)[C@@H]2CCCN2C(=O)[C@@H]2CCCN2C(=O)[C@H]([C@@H](C)CC)NC(=O)[C@H](CO)NC(=O)[C@H](CCCCN)NC(=O)[C@H]([C@H](C)O)NC(=O)[C@@H]2CSSC[C@H](NC1=O)C(=O)N[C@@H](Cc1ccccc1)C(=O)N1CCC[C@H]1C(=O)N[C@H](C(=O)O)CC(=O)NC(=N)NCCC[C@@H](C(N)=O)C(=O)N2 | 98.4 | – | – | – | – | – | – | –
CC[C@H](C)[C@@H]1NC(=O)[C@@H]2CCCN2C(=O)[C@@H]2CCCN2C(=O)[C@H]([C@@H](C)CC)NC(=O)[C@H](CO)NC(=O)[C@H](CCCCN)NC(=O)[C@H](CCCCN)NC(=O)[C@@H](NC(=O)[C@H](CCCNC(=N)N)NC(=O)[C@@H](N)CCCCN)CSSC[C@@H](C(=O)N[C@@H](Cc2ccccc2)C(N)=O)NC1=O (H-KRCKKSIPPICF-NH2; disulfide 3-11) | 50.4 | 34.7 | inactive | Stable | Stable | – | – | –
CC[C@H](C)[C@@H]1NC(=O)[C@@H]2CCCN2C(=O)[C@@H]2CCCN2C(=O)[C@H]([C@@H](C)CC)NC(=O)[C@H](CO)NC(=O)[C@H](CCCCN)NC(=O)[C@H](CCCCN)NC(=O)[C@@H](NC(=O)[C@H](CCCNC(=N)N)NC(=O)[C@H](CCCNC(=N)N)NC(=O)[C@@H](N)CCCCN)CSSC[C@@H](C(=O)N[C@@H](Cc2ccccc2)C(N)=O)NC1=O (H-KRRCKKSIPPICF-NH2; disulfide 4-12) | – | – | – | – | – | 0.1 | 3.98 | 66.5

Further lines, results first:

inhibition (Furin (Homo sapiens) [1]) [%] | inhibition (Furin (Homo sapiens) [2]) [%] | inhibition [3] | Stability [4] | Stability [5] | inhibition (Furin (Homo sapiens) [6]) [%] | inhibition (Furin (Homo sapiens) [7]) [%] | inhibition (Furin (Homo sapiens) [8]) [%] | SMILES
– | – | – | – | – | 0.2 | 6.02 | 63 | CC[C@H](C)[C@@H]1NC(=O)[C@@H]2CCCN2C(=O)[C@@H]2CCCN2C(=O)[C@H]([C@@H](C)CC)NC(=O)[C@H](CO)NC(=O)[C@H](CCCCN)NC(=O)[C@H](CCCCN)NC(=O)[C@@H](NC(=O)[C@H](CCCNC(=N)N)NC(=O)[C@@H](N)CCCNC(=N)N)CSSC[C@@H](C(=O)N[C@@H](Cc2ccccc2)C(N)=O)NC1=O (H-RRCKKSIPPICF-NH2; disulfide 3-11)
68.3 | 46.6 | inactive | Stable | Stable | – | – | 43.7 | CC[C@H](C)[C@@H]1NC(=O)[C@@H]2CCCN2C(=O)[C@@H]2CCCN2C(=O)[C@H]([C@@H](C)CC)NC(=O)[C@H](CO)NC(=O)[C@H](CCCCN)NC(=O)[C@H](CCCCN)NC(=O)[C@@H](NC(=O)[C@H](CCCNC(=N)N)NC(=O)[C@H](CCCNC(=N)N)NC(=O)[C@@H](N)CCCNC(=N)N)CSSC[C@@H](C(=O)N[C@@H](Cc2ccccc2)C(N)=O)NC1=O (H-RRRCKKSIPPICF-NH2; disulfide 4-12)
– | – | – | – | – | 3.72 | 46.1 | 97.2 | CC[C@H](C)[C@@H]1NC(=O)[C@@H]2CCCN2C(=O)[C@@H]2CCCN2C(=O)[C@H]([C@@H](C)CC)NC(=O)[C@H](CO)NC(=O)[C@H](CCCCN)NC(=O)[C@H](CCCCN)NC(=O)[C@@H]2CSSC[C@H](NC1=O)C(=O)N[C@@H](Cc1ccccc1)C(=O)N[C@@H](CCCNC(=N)N)C(=O)N[C@@H](CCCNC(=N)N)C(=O)N2 (cyclo(CFRRCKKSIPPI); disulfide 1-5)
64.8 | 45.9 | inactive | – | – | – | – | 40.2 | CC[C@H](C)[C@@H]1NC(=O)[C@@H]2CCCN2C(=O)[C@@H]2CCCN2C(=O)[C@H]([C@@H](C)CC)NC(=O)[C@H](CO)NC(=O)[C@H](CCCCN)NC(=O)[C@H](CCCCN)NC(=O)[C@@H]2CSSC[C@H](NC1=O)C(=O)N[C@@H](Cc1ccccc1)C(=O)N[C@@H](CCCCN)C(=O)N[C@@H](CCCNC(=N)N)C(=O)N[C@@H](CCCNC(=N)N)C(=O)N2 (cyclo(KRRCKKSIPPICF); disulfide 4-12)
58.8 | 45.2 | inactive | – | – | – | – | 34.7 | CC[C@H](C)[C@@H]1NC(=O)[C@@H]2CCCN2C(=O)[C@@H]2CCCN2C(=O)[C@H]([C@@H](C)CC)NC(=O)[C@H](CO)NC(=O)[C@H](CCCCN)NC(=O)[C@H](CCCCN)NC(=O)[C@@H]2CSSC[C@H](NC1=O)C(=O)N[C@@H](Cc1ccccc1)C(=O)N[C@@H](CCCNC(=N)N)C(=O)N[C@@H](CCCNC(=N)N)C(=O)N[C@@H](CCCNC(=N)N)C(=O)N2 (cyclo(RRRCKKSIPPICF); disulfide 4-12)
